In ChEMBL document CHEMBL4622928, “Discovery of 5-(4-methylpiperazin-1-yl)-2-nitroaniline derivatives as a new class of SIRT6 inhibitors” (Bioorg Med Chem Lett, 2020):

Tests used:
Histone deacetylase 11 = target: T1, Histone deacetylase 11 (Homo sapiens, UniProt Q96DB2); assay: Inhibition of HDAC11 (unknown origin)
T1 sequence (Q96DB2 whole entry): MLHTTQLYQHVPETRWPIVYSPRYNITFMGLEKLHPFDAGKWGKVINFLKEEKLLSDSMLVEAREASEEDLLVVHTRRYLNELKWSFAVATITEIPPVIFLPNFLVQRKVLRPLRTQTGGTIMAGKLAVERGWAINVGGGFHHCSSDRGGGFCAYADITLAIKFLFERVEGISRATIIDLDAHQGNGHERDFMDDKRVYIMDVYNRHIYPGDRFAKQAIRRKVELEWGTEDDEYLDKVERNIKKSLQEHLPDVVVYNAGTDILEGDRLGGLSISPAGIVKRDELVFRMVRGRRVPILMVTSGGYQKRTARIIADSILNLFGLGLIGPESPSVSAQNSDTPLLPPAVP
Outline: (§1)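 Each deacetylase was run in a Fluor de Lys (FDL) fluorogenic deacetylation assay as a selectivity screen, with compound tested at concentrations up to 200 μM. IC50 was estimated from the dose-response.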

[1] = target: NAD-dependent protein deacylase sirtuin-6 (Homo sapiens, UniProt Q8N6T7); assay: Inhibition of SIRT6 in human BxPC3 cells assessed as increase in H3K9Ac expression measured after 48 hrs by Western blot analysis; assay type: cell-based; settings: BXPC-3
Sequence of NAD-dependent protein deacylase sirtuin-6 (Q8N6T7 whole entry): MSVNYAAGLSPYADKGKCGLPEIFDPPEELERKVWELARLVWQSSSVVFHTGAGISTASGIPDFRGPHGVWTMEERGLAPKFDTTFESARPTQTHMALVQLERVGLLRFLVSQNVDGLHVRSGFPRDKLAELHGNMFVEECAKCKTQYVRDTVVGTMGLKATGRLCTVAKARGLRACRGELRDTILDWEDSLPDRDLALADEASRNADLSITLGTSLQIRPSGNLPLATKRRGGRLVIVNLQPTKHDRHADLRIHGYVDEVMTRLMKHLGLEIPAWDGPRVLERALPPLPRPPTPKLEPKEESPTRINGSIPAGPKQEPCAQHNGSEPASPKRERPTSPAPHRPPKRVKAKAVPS
Outline: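 BxPC-3 cells were exposed to 0.78, 1.56, 3.13, 6.25, 12.5 and 25 μM compound for 48 h. Histone H3K9ac and H3K18ac levels were then assessed by western blot, with β-actin as the loading control. Acetylation increase is read as cellular SIRT6 deacetylase inhibition.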

Histone deacetylase 9 = Histone deacetylase 9 (Homo sapiens, UniProt Q9UKV0); assay: Inhibition of HDAC9 (unknown origin); outline: as §1
Sequence of Histone deacetylase 9 (Q9UKV0 whole entry): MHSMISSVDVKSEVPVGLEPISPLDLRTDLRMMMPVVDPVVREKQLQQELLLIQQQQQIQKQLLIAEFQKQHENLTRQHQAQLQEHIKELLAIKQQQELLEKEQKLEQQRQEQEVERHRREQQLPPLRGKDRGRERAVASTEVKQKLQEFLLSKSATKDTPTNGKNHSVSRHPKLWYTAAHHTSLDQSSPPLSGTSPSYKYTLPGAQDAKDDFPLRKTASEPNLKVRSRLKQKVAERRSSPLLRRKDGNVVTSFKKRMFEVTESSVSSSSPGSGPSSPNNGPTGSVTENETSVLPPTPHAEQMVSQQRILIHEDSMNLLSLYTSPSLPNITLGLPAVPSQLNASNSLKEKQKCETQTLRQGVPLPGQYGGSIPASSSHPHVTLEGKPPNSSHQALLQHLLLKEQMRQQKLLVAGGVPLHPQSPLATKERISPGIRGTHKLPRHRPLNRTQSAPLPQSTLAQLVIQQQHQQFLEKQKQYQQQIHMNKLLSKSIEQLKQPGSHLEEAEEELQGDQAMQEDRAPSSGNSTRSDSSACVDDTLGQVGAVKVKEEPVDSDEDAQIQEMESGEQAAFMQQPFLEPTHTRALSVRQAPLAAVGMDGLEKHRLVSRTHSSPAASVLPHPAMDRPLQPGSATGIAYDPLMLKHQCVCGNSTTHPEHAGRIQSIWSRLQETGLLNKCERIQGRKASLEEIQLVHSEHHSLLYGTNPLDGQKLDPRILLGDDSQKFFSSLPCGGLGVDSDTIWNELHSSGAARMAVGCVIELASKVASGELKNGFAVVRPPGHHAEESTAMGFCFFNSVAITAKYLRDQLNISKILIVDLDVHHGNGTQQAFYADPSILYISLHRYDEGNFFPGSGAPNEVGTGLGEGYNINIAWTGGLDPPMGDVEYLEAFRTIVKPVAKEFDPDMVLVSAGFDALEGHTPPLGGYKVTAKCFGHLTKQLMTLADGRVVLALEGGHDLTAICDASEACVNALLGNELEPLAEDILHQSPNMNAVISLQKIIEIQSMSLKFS

[2] = target: T2, NAD-dependent protein deacetylase sirtuin-2 (Homo sapiens, UniProt Q8IXJ6); assay: Inhibition of SIRT2 (unknown origin); outline: as §1
T2 sequence (Q8IXJ6 whole entry): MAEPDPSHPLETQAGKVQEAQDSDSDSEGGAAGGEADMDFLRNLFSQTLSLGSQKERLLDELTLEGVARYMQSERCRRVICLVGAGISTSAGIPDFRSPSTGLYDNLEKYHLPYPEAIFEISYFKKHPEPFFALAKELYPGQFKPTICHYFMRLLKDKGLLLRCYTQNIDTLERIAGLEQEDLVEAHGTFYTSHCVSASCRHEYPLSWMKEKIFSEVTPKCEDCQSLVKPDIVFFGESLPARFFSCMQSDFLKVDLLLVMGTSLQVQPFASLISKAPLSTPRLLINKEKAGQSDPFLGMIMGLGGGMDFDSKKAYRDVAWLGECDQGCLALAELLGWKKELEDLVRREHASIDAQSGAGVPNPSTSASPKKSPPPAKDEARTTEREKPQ

[3] = Toxicity in mouse model of type-2 diabetes mellitus assessed as effect on body weight at 7.5 to 30 mg/kg, ip; assay type: organism-based; settings: in vivo
Outline: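 High-fat-diet-fed mice served as the type 2 diabetes model. Compound was given by intraperitoneal injection, and blood glucose and body weight were followed over time.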

[4] = target: T3, NAD-dependent protein deacetylase sirtuin-1 (Homo sapiens, UniProt Q96EB6); assay: Inhibition of SIRT1 (unknown origin); outline: as §1
T3 sequence (Q96EB6 whole entry): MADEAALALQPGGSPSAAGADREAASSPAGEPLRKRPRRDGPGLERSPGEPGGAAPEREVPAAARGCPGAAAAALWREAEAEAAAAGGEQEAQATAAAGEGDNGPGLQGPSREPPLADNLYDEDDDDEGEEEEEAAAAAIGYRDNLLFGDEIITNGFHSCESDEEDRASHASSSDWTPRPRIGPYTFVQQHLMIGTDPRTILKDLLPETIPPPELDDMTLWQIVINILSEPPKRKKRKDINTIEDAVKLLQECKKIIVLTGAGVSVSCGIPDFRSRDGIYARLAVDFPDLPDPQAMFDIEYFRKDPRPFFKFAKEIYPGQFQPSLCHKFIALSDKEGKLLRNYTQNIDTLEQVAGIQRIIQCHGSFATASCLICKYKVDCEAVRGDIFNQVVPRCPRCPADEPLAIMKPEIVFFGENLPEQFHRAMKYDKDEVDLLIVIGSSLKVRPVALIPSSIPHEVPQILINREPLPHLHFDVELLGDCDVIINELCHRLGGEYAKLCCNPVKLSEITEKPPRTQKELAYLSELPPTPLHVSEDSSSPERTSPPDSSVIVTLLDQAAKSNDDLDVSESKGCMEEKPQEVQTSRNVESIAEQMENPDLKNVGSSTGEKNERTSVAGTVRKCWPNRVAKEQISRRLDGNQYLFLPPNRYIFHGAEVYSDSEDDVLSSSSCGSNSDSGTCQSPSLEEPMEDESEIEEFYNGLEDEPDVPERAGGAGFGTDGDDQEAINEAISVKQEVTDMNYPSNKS

Histone deacetylase 8 = target: T4, Histone deacetylase 8 (Homo sapiens, UniProt Q9BY41); assay: Inhibition of HDAC8 (unknown origin); outline: as §1
T4 sequence (Q9BY41 whole entry): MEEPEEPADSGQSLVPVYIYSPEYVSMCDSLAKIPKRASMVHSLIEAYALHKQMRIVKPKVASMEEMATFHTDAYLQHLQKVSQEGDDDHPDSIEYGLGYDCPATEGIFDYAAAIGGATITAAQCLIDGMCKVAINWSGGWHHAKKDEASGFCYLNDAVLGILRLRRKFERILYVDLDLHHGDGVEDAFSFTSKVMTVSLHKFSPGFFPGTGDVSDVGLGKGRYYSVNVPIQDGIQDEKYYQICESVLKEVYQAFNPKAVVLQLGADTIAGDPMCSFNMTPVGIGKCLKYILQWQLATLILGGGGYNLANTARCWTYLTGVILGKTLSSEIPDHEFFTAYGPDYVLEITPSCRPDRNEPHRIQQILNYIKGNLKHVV

SMILES: CN1CCN(c2ccc([N+](=O)[O-])c(N)c2)CC1
- IC50 (Histone deacetylase 11): > 200 µM
- inhibition [1]: Dose-dependent effect
- IC50 (Histone deacetylase 9): > 200 µM
- IC50 [2]: > 200 µM
- Activity [3]: Non-Toxic
- IC50 [4]: > 200 µM
- IC50 (Histone deacetylase 8): > 200 µM
